Records with an inconclusive call do not appear.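 How the source made its calls, unless noted: active means inhibition over a set limit, the all-compound mean plus 3 SD, in both replicate runs; inconclusive means over that limit in just one replicate run; inactive means at or under that limit in both runs.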
How the values were obtained:
[1] = OD615 S. cerevisiae growth inhibition, permissive medium, pilot counter-assay, permissive growth control for S. cerevisiae lifespan shortening project (AID 705;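 active means growth inhibition above 25% in both replicates, a cutoff set 3 SD above the mean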); conditions: OD615, 24 h, at 10 µM, hits give high values
Method in brief: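 Test system: Saccharomyces cerevisiae strain carrying genetically modified DeaD replicative-lifespan system; buffer or medium: SC raffinose/galactose permissive medium; dosing: one dose 10 µM, DMSO 0.25% final; times: 24 h exposure, 30 °C; measured by: OD at 615 nm; read-out basis: growth inhibition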

[2] = Restrictive medium S. cerevisiae growth inhibition, OD615, pilot screen of yeast lifespan reduction project, restrictive growth control (AID 706;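 active means growth inhibition above a set limit, 3 SD over mean compound inhibition, in both replicates, cut at about 43% in these data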;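 further: modified DeaD lifespan yeast strain shifted to restrictive glucose medium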); conditions: OD615, 48 h, at 10 µM, hits give high values
Method in brief: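 material = engineered S. cerevisiae DeaD strain | buffer or medium = glucose-based CSMM-D restrictive medium | dosing = one concentration, 10 µM final, 0.25% DMSO | schedule = 4 h pre-growth plus 48 h compound exposure, 30 °C | detection = OD615 absorbance reading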

[3] = viability gain of MRP-1-high H69AR cells under doxorubicin, pilot screen, MRP-1 activator project, CellTiter-Glo, duplicate (AID 807;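 active means viability increase at or above a cutoff of the median across tested compounds plus 3 SD, cut at about 8.5% in these data, passing the limit was not always enough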;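 further: compound pretreatment 18-22 h then 72 h combined with doxorubicin; 0% = doxorubicin alone and 100% = vehicle without doxorubicin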); conditions: H69AR viability with doxorubicin, CellTiter-Glo luminescence; at 10 µM; hits give high values
[4] = growth suppression of beta-catenin knockout HCT116, pilot screen, human colon tumor cells (AID 823;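 active means cell viability at or below a set limit in both duplicate runs, the limit being the all-compound median minus 4 SD, cut at about 23% in these data, passing the limit was not always enough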;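 further: 0% = wells killed by 20 µM Hyamine and 100% = untreated DMSO cell wells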); conditions: CellTiter-Glo, 60 h, at 10 µM, hits give low values
[5] = growth suppression of PTEN-deleted HCT116, pilot screen, cell-based, HCT116 clonal line, CellTiter-Glo (AID 824;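 active means viability at or below 27.92% in each of two runs, the all-compound median minus 4 SD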;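 further: 0% = 20 µM Hyamine control and 100% = vehicle cell control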); conditions: 60 h, at 10 µM, hits give low values
[6] = inhibitors of the yeast RAM network, pilot screen, dse1pr::URA3 reporter, 5-FOA selection (AID 869);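 further: 0% = DMSO wells with no growth and 100% = 10 µM 1-NA-PP1 with full growth; RAM network block rescues cells from 5-FOA so hits raise OD615 growth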; conditions: S. cerevisiae dse1pr::URA3 5-FOA growth, OD615, 2 d; at 10 µM; hits give high values; strain carries analog-sensitive mutant Cbk1 kinase
[7] = RAM signaling pathway blockade in yeast – S. cerevisiae, Pdr1DBD-CYC8 efflux-inhibited sensitized strain, primary screen (AID 1298;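 active means RAM network inhibition above 8.4% in each of two replicates, 3 SD over the compound average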;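 further: 0% = DMSO untreated cells without growth and 100% = 10 µM 1-NA-PP1 full growth; higher means more yeast growth rescued from 5-FOA killing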); conditions: S. cerevisiae cbk1-as DSE1-URA3 strain, 5-FOA growth OD615, 2 d; at 50 µM; hits give high values

COc1cccc(C2CC(c3ccccc3)Nc3nc(N)nn32)c1 (stereo not drawn)
inactive: growth inhibition [1] -2.81% | growth inhibition [2] 7.94% | viability increase [3] 0.44% | viability [4] 94.9% | viability [5] 93.5% | inhibition [6] 1.83% | RAM network inhibition [7] 3.16%

Clc1ccc(CSc2nnc(-c3ccccn3)n2Cc2ccco2)c(Cl)c1
inactive: growth inhibition [1] -2.3% | growth inhibition [2] 11.9% | viability increase [3] -3.47% | viability [4] 70.2% | viability [5] 64.1% | inhibition [6] 1.68% | RAM network inhibition [7] 7.51%

Cc1ccnc(N2C(=O)c3ccccc3C2Nc2ccccc2Cl)c1 (stereo not drawn)
inactive: growth inhibition [1] -15.2% | growth inhibition [2] -17.5% | viability increase [3] 2.73% | viability [4] 84.9% | viability [5] 92.5% | inhibition [6] 1.49% | RAM network inhibition [7] 12.8%

COc1cccc2c1N1C(=O)c3c(C(=O)O)cccc3C1CC2(C)C (stereo not drawn)
inactive: growth inhibition [1] -15.2% | growth inhibition [2] -18.1% | viability increase [3] -2.18% | viability [4] 108% | viability [5] 98.9% | inhibition [6] 4.54% | RAM network inhibition [7] 2.74%

COc1ccc2c(=O)c(N3C(=O)c4ccccc4C3=O)c(C)oc2c1
inactive: growth inhibition [1] -11.8% | growth inhibition [2] -0.32% | viability increase [3] -1.12% | viability [4] 94.2% | viability [5] 92.6% | inhibition [6] -0.25% | RAM network inhibition [7] 1.33%

Cc1cc2c(cc(C(=O)N3CCC(C(=O)NC4CCCC4)CC3)n2Cc2c(F)cccc2Cl)o1
inactive: growth inhibition [1] -3.7% | growth inhibition [2] -5.26% | viability increase [3] -1.51% | viability [4] 62% | viability [5] 54.8% | inhibition [6] 0.72% | RAM network inhibition [7] 3.45%

O=C(C1CCN(c2ncnc3c2sc2cccc(F)c23)CC1)N1CCOCC1
inactive: growth inhibition [1] 0.06% | growth inhibition [2] 2.17% | viability increase [3] -6.73% | viability [4] 77.2% | viability [5] 76.8% | inhibition [6] 3.08% | RAM network inhibition [7] 1.81%

CC(=O)Nc1ccc(OCC=C(Cl)Cl)cc1
inactive: growth inhibition [1] 2.81% | growth inhibition [2] 5.66% | viability increase [3] 1.02% | viability [4] 97.2% | viability [5] 102% | inhibition [6] 0.805% | RAM network inhibition [7] 1.16%

Cn1c(Cn2c(=O)sc3ccccc32)nnc1SCC(=O)Nc1ccc(Cl)cc1
inactive: growth inhibition [1] -9.07% | growth inhibition [2] -17.2% | viability increase [3] -3.25% | viability [4] 98.6% | viability [5] 89% | inhibition [6] 3.06% | RAM network inhibition [7] 5.32%

COc1ccc2c(c1)NC1(O)c3ccccc3C(=O)C21O (stereo not drawn)
inactive: growth inhibition [1] -5.39% | growth inhibition [2] 4.5% | viability increase [3] -1.41% | viability [4] 99.3% | viability [5] 98.3% | inhibition [6] 1.53% | RAM network inhibition [7] 3.44%

CCOC(=O)N1CCC(N2C(=O)c3ccc(C(=O)NCc4ccc(F)cc4)cc3C2=O)CC1
inactive: growth inhibition [1] -0.31% | growth inhibition [2] -4.59% | viability increase [3] -1.21% | viability [4] 98.1% | viability [5] 100% | inhibition [6] 3.25% | RAM network inhibition [7] 8.97%

COCCNC(=O)CS(=O)Cc1nc(-c2ccccc2C)oc1C (stereo not drawn)
inactive: growth inhibition [1] -8.16% | growth inhibition [2] 5.6% | viability increase [3] -0.56% | viability [4] 100% | viability [5] 98% | inhibition [6] 0.23% | RAM network inhibition [7] 2.05%

Cc1cc(Nc2cccc(C)c2C)n2ncnc2n1
inactive: growth inhibition [1] -5.19% | growth inhibition [2] -1.32% | viability increase [3] -0.81% | viability [4] 95.1% | viability [5] 94.3% | inhibition [6] -0.155% | RAM network inhibition [7] -1.31%

O=C(CN1C(=O)COc2ccccc21)Nc1ccc(F)cc1
inactive: growth inhibition [1] -5.98% | growth inhibition [2] 6.11% | viability increase [3] -5.59% | viability [4] 106% | viability [5] 91.6% | inhibition [6] 1.26% | RAM network inhibition [7] 0.3%

CC(C)Oc1ccc(C2CNC(=O)C2)cc1 (stereo not drawn)
inactive: growth inhibition [1] -1.04% | growth inhibition [2] 0.15% | viability increase [3] -0.24% | viability [4] 102% | viability [5] 103% | inhibition [6] 1.04% | RAM network inhibition [7] 0.1%

S=c1nc(-c2ccccc2)n(CCCn2ccnc2)c2c1CCCC2
inactive: growth inhibition [1] -6.46% | growth inhibition [2] -0.21% | viability increase [3] 0.85% | viability [4] 102% | viability [5] 95.6% | inhibition [6] 2.03% | RAM network inhibition [7] -0.69%

Cc1ccc(-c2nc(CS(=O)CC(=O)NC3CCCC3)c(C)o2)cc1 (stereo not drawn)
inactive: growth inhibition [1] 5.52% | growth inhibition [2] 2.53% | viability increase [3] -4.16% | viability [4] 92.9% | viability [5] 91.4% | inhibition [6] 1.08% | RAM network inhibition [7] 5.29%

Cc1[nH]c2ccccc2c1Cc1nnc(SCC(N)=O)o1
inactive: growth inhibition [1] 5.65% | growth inhibition [2] -5.42% | viability increase [3] -0.41% | viability [4] 100% | viability [5] 102% | inhibition [6] 1.88% | RAM network inhibition [7] 1.36%

O=C(Nc1ccc2ccccc2c1)c1cccnc1
inactive: growth inhibition [1] -3.92% | growth inhibition [2] 2.79% | viability increase [3] -3.85% | viability [4] 93.2% | viability [5] 81.5% | inhibition [6] 1.27% | RAM network inhibition [7] 4.91%

N#CC1=C(c2ccccc2)N=P(N2CCOCC2)(N2CCOCC2)N=C1N1CCOCC1
inactive: growth inhibition [1] -6.26% | growth inhibition [2] -16.2% | viability increase [3] 0.57% | viability [4] 103% | viability [5] 107% | inhibition [6] 1.39% | RAM network inhibition [7] 0.33%

O=C(CCN1CCc2ccccc2C1)Nc1ccccc1
inactive: growth inhibition [1] -6.32% | growth inhibition [2] -8.03% | viability increase [3] -4.06% | viability [4] 89.8% | viability [5] 89.3% | inhibition [6] 2.04% | RAM network inhibition [7] 2.39%

COCCn1c(SCC(=O)OCc2ccccc2)nc2c1c(=O)[nH]c(=O)n2C
inactive: growth inhibition [1] 4.3% | growth inhibition [2] 1.99% | viability increase [3] 1.83% | viability [4] 98.6% | viability [5] 105% | inhibition [6] 0.815% | RAM network inhibition [7] 5.05%

O=C(CN(c1ccc(F)cc1)S(=O)(=O)c1ccc2c(c1)OCCO2)N1CCOCC1
inactive: growth inhibition [1] -3.38% | growth inhibition [2] -12.4% | viability increase [3] -2.08% | viability [4] 107% | viability [5] 104% | inhibition [6] 0.625% | RAM network inhibition [7] 2.45%

O=C(NC1CCCc2ccccc21)C1CCN(c2c(N3CCCC3)c(=O)c2=O)CC1 (stereo not drawn)
inactive: growth inhibition [1] -5.2% | growth inhibition [2] -2.66% | viability increase [3] -3.06% | viability [4] 92.4% | viability [5] 90% | inhibition [6] 1.51% | RAM network inhibition [7] -0.37%

Reference: PubChem BioAssay
